This note sets out measurements from ChEMBL document CHEMBL1134907, “An improved synthesis of the C-linked glucuronide of N-(4-hydroxyphenyl)retinamide” (Bioorg Med Chem Lett, 2002).

pKi: −log10 of the molar value.

The target in one experiment is RARα (Homo sapiens, UniProt P10276). As to the kind of experiment: Binding affinity for retinoic acid receptor RAR alpha.
Another experiment addresses RARβ (Homo sapiens, UniProt P10826). In words: Binding affinity for retinoic acid receptor RAR beta.
Another experiment deals with RARγ (Homo sapiens, UniProt P13631). In words: Binding affinity for retinoic acid receptor RAR gamma.
RARγ, sequence (P13631 whole entry, looked up): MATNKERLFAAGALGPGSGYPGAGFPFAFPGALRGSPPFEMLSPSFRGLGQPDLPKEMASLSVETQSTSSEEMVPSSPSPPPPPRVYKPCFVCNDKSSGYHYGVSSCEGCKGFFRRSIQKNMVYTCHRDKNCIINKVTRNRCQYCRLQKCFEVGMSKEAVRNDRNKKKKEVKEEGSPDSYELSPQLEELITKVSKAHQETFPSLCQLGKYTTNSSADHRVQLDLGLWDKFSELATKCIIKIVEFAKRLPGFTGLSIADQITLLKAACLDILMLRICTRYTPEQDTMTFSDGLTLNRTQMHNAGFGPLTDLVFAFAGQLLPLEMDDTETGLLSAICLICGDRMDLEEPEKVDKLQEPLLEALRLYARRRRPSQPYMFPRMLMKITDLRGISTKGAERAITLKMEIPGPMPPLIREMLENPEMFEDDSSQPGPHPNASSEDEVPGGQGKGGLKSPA
For experiment [1], the system named is Rattus norvegicus. In words: Mean number of tumors/rat after retinoid dose of 2 mmol/kg diet. The experiment is classed as functional.
Experiment [2] has as its system Rattus norvegicus. As to the kind of experiment: Percentage of rats with tumor after retinoid dose of 2 mmol/kg diet. The experiment is classed as functional.
Experiment [3] concerns Rattus norvegicus. In words: Latency in DMBA-induced mammary tumor in rat after retinoid dose of 2 mmol/kg diet. It counts as functional.
The species named for experiment [4] is Rattus norvegicus. As to the kind of experiment: Percentage change in DMBA-induced mammary tumor in rats;no new tumors, partial regression in 6/8 tumors. The experiment is classed as functional. Summed up:
(§1)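 Rats bearing mammary tumors induced by dimethylbenz[a]anthracene (DMBA) 50 days earlier were fed the treatment retinoid in the diet for 10 days. Each group had three tumor-bearing rats, which were killed after the 10 days. Every tumor on each rat was measured to estimate the mean tumor volume for the group.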

The test system of experiment [5] is Rattus norvegicus. In words: Final DMBA-induced mammary tumor volume in rat after retinoid treatment at 2 mmol/kg diet. It counts as functional. Summed up:
as §1

In experiment [6] the test system is Rattus norvegicus. In words: Initial DMBA-induced mammary tumor volume in rat after retinoid treatment at 2 mmol/kg diet. It counts as functional. The gist of the method:
as §1

The species entered for experiment [7] is Rattus norvegicus. In words: Percentage change in DMBA-induced mammary tumor in rats;Two new tumors, partial regression in 10/14 tumors. The experiment is classed as functional. Summed up:
as §1

For experiment [8], the species on record is Rattus norvegicus. In words: Percentage change in DMBA-induced mammary tumor in rats; no new tumors, partial regression in 10/10 tumors. It counts as functional. Summed up: as §1

RARβ, sequence (P10826 whole entry, looked up): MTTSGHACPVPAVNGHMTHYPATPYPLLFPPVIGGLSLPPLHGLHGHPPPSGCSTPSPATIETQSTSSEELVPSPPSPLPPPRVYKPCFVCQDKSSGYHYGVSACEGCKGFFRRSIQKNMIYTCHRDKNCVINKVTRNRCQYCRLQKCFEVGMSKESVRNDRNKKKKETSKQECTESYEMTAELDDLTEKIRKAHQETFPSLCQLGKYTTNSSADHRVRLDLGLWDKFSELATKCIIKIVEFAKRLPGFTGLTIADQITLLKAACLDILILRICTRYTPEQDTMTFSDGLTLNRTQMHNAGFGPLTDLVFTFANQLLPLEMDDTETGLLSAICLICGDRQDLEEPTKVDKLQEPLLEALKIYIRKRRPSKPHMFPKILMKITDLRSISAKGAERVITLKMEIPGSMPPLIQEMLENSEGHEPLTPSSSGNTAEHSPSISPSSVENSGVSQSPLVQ
RARα, sequence (P10276 whole entry, looked up): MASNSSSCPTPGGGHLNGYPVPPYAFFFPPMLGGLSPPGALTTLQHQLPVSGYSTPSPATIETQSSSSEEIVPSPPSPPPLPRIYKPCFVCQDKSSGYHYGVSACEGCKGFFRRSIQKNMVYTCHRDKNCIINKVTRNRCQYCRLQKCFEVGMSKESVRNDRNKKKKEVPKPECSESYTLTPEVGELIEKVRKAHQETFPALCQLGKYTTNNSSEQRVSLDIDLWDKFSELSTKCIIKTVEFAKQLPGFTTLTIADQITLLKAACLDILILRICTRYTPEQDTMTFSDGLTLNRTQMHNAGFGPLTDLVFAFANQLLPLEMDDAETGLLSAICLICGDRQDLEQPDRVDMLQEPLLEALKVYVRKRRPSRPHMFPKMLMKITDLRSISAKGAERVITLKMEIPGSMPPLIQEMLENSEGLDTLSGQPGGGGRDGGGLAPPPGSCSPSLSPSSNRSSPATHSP

On to `CC1=C(/C=C/C(C)=C/C=C/C(C)=C/C(=O)Nc2ccc(O[C@@H]3O[C@@H](C(=O)O)[C@@H](O)[C@H](O)[C@@H]3O)cc2)C(C)(C)CCC1`, for which the pKi was less than 5.66 on RARα, less than 5.55 at RARβ and less than 5.22 on RARγ. The Activity with Rattus norvegicus [1] turned out to be 0.71; in the experiment with Rattus norvegicus [2], 57%. This compound also came in with a Mean tumor atency in the experiment on Rattus norvegicus [3] of 48 days.

`CC1=C(/C=C/C(C)=C/C=C/C(C)=C/C(=O)Nc2ccc(CC3OC(C(=O)O)C(O)C(O)C3O)cc2)C(C)(C)CCC1` (stereo not drawn): the pKi on RARα was less than 5.66; at RARβ, less than 5.22. Also, in the experiment filed under Rattus norvegicus [4], the Change is recorded as -21%. Moreover, the results for the Activity in the experiment with Rattus norvegicus [1] and with Rattus norvegicus [2] were 0.36 and 27%, respectively. In the experiment with Rattus norvegicus [3], this compound registered a Mean tumor atency of 55 days. Also, the values for the Tumor volume in the experiment with Rattus norvegicus [5] and in the experiment with Rattus norvegicus [6] were 0.23 cm*3 and 0.29 cm*3, respectively.

`CC1=C(/C=C/C(C)=C/C=C/C(C)=C/C(=O)Nc2ccc(O)cc2)C(C)(C)CCC1` [FENRETINIDE]: the figures for the pKi on RARα, at RARβ and at RARγ were less than 5.66, less than 5.55 and less than 5.22, respectively. The Change in the experiment filed under Rattus norvegicus [7] is -25%. For the same compound, the values for the Tumor volume with Rattus norvegicus [5] and with Rattus norvegicus [6] were 0.12 cm*3 and 0.16 cm*3, respectively.

As for `CC1=C(/C=C/C(C)=C/C=C/C(C)=C/C(=O)O)C(C)(C)CCC1` [TRETINOIN], the Change in the experiment listed under Rattus norvegicus [8] was -40%. Besides, the Tumor volume is on record as 0.56 cm*3 with Rattus norvegicus [5] and 0.94 cm*3 with Rattus norvegicus [6].

What is called pKi is the negative decadic logarithm of the Ki, by convention in mol/L.
